ChEMBL document CHEMBL5649168, “Discovery of a selective catalytic p300/CBP inhibitor that targets lineage-specific tumours” (Nature, 2017)
pEC50, pIC50: −log10 of the molar value. Active and inactive are the calls of the source. The rule behind the calls is not given here.

Legend:
CREB-binding protein = CREB-binding protein (Homo sapiens, UniProt Q92793); assay: Inhibition of CBP in human 22Rv1 cells at 3 uM incubated for 24 hrs by Western blotting analysis; format: cell-based
MAO-A = MAO-A (Homo sapiens, UniProt P21397); assay: Inhibition of MAO-A (unknown origin) at 10 uM by radioligand binding assay relative to control
[1] = molecular target: Hepatocyte growth factor receptor (Homo sapiens, UniProt P08581); assay: Inhibition of c-MET (unknown origin)
[2] = molecular target: Dual specificity tyrosine-phosphorylation-regulated kinase 1B (Homo sapiens, UniProt Q9Y463); assay: Inhibition of DYRK1B (unknown origin)
[3] = molecular target: Tyrosine-protein kinase Fyn (Homo sapiens, UniProt P06241); assay: Inhibition of Fyn (unknown origin)
[4] = molecular target: G protein-coupled receptor kinase 5 (Homo sapiens, UniProt P34947); assay: Inhibition of GRK5 (unknown origin)
[5] = molecular target: Glycogen synthase kinase-3 alpha (Homo sapiens, UniProt P49840); assay: Inhibition of Gsk3alpha (unknown origin)
[6] = molecular target: Inhibitor of nuclear factor kappa-B kinase subunit epsilon (Homo sapiens, UniProt Q14164); assay: Inhibition of IKKE (unknown origin)
[7] = molecular target: Mitogen-activated protein kinase 14 (Homo sapiens, UniProt Q16539); assay: Inhibition of p38alpha (unknown origin)
[8] = molecular target: cAMP-dependent protein kinase (PKA) (Homo sapiens, UniProt P22694+P17612+P22612); assay: Inhibition of PKA (unknown origin); format: protein assay
[9] = molecular target: Serine/threonine-protein kinase D3 (Homo sapiens, UniProt O94806); assay: Inhibition of PRKCN (unknown origin)
[10] = molecular target: Rho-associated protein kinase 1 (Homo sapiens, UniProt Q13464); assay: Inhibition of Rock1 (unknown origin)
[11] = molecular target: Rho-associated protein kinase 2 (Homo sapiens, UniProt O75116); assay: Inhibition of Rock2 (unknown origin)
[12] = molecular target: Serine/threonine-protein kinase Sgk1 (Homo sapiens, UniProt O00141); assay: Inhibition of SGK1 (unknown origin)
[13] = molecular target: Serine/threonine-protein kinase 16 (Homo sapiens, UniProt O75716); assay: Inhibition of STK16 (unknown origin)
[14] = molecular target: Serine/threonine-protein kinase 33 (Homo sapiens, UniProt Q9BYT3); assay: Inhibition of STK33 (unknown origin)
[15] = molecular target: Serine/threonine-protein kinase TBK1 (Homo sapiens, UniProt Q9UHD2); assay: Inhibition of TBK1 (unknown origin)
[16] = molecular target: T1, CREB-binding protein/Histone acetyltransferase p300 (Homo sapiens, UniProt Q09472+Q92793); assay: Inhibition of p300/CBP in human 22Rv1 cells assessed as reduction in H3K18Ac level incubated for 24 hrs by Hoechst 33342 staining based high content microscopy analysis; format: cell-based
Method in brief: (§1)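 Cells received an 8-point half-log dilution series from 10 µM. They were then fixed in 10% formaldehyde (10 min, RT), permeabilised with 0.1% Triton X-100 and blocked with 1% BSA for 1 h. Primary antibodies were applied overnight at 4 °C, followed by Alexa488 anti-rabbit, Alexa555 anti-mouse and Hoechst 33342 for 1 h. Fifteen fields per well were imaged and average mean intensity taken. EC50 came from a sigmoidal fit.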

[17] = molecular target: T1, CREB-binding protein/Histone acetyltransferase p300; assay: Inhibition of p300/CBP in human 22Rv1 cells assessed as reduction in H3K9Ac level incubated for 3 hrs by Hoechst 33342 staining based high content microscopy analysis; format: cell-based; method in brief: as §1
[18] = molecular target: T1, CREB-binding protein/Histone acetyltransferase p300; assay: Inhibition of p300/CBP in human 22Rv1 cells assessed as reduction in H3K9Ac level incubated for 24 hrs by Hoechst 33342 staining based high content microscopy analysis; format: cell-based; method in brief: as §1
NCI-H23 = assay: Antiproliferative activity against human NCI-H23 cells assessed as inhibition of cell viability incubated for 3 to 5 days by Celltiter-Glo luminescent assay; format: functional, cell-based
NCI-H1693 = assay: Antiproliferative activity against human NCI-H1693 cells assessed as inhibition of cell viability incubated for 3 to 5 days by Celltiter-Glo luminescent assay; format: functional, cell-based
NCI-H522 = assay: Antiproliferative activity against human NCI-H522 cells assessed as inhibition of cell viability incubated for 3 to 5 days by Celltiter-Glo luminescent assay; format: functional, cell-based
NCI-H661 = assay: Antiproliferative activity against human NCI-H661 cells assessed as inhibition of cell viability incubated for 3 to 5 days by Celltiter-Glo luminescent assay; format: functional, cell-based
Calu-6 = assay: Antiproliferative activity against human Calu-6 cells assessed as inhibition of cell viability incubated for 3 to 5 days by Celltiter-Glo luminescent assay; format: functional, cell-based
NCI-H596 = assay: Antiproliferative activity against human NCI-H596 cells assessed as inhibition of cell viability incubated for 3 to 5 days by Celltiter-Glo luminescent assay; format: functional, cell-based
VCaP = assay: Antiproliferative activity against human VCaP cells assessed as inhibition of cell viability incubated for 3 to 5 days by Celltiter-Glo luminescent assay; format: functional, cell-based
CHL-1 = assay: Antiproliferative activity against human CHL-1 cells assessed as inhibition of cell viability incubated for 3 to 5 days by Celltiter-Glo luminescent assay; format: functional, cell-based
SK-MEL-1 = assay: Antiproliferative activity against human SK-MEL-1 cells assessed as inhibition of cell viability incubated for 3 to 5 days by Celltiter-Glo luminescent assay; format: functional, cell-based
COLO-679 = assay: Antiproliferative activity against human COLO-679 cells assessed as inhibition of cell viability incubated for 3 to 5 days by Celltiter-Glo luminescent assay; format: functional, cell-based
Malme-3M = assay: Antiproliferative activity against human Malme-3M cells assessed as inhibition of cell viability incubated for 3 to 5 days by Celltiter-Glo luminescent assay; format: functional, cell-based
HT-144 = assay: Antiproliferative activity against human HT-144 cells assessed as inhibition of cell viability incubated for 3 to 5 days by Celltiter-Glo luminescent assay; format: functional, cell-based
SK-MEL-2 = assay: Antiproliferative activity against human SK-MEL-2 cells assessed as inhibition of cell viability incubated for 3 to 5 days by Celltiter-Glo luminescent assay; format: functional, cell-based
HCC1395 = assay: Antiproliferative activity against human HCC1395 cells assessed as inhibition of cell viability incubated for 3 to 5 days by Celltiter-Glo luminescent assay; format: functional, cell-based
CA46 = assay: Antiproliferative activity against human CA46 cells assessed as inhibition of cell viability incubated for 3 to 5 days by Celltiter-Glo luminescent assay; format: functional, cell-based
OCI-Ly7 = assay: Antiproliferative activity against human OCILY7 cells assessed as inhibition of cell viability incubated for 3 to 5 days by Celltiter-Glo luminescent assay; format: functional, cell-based
K562 = assay: Antiproliferative activity against human K562 cells assessed as inhibition of cell viability incubated for 3 to 5 days by Celltiter-Glo luminescent assay; format: functional, cell-based
[19] = Tmax in CB17 SCID mouse xenografted with LuCaP-77 CR cell at 100 mg/kg, ip administered for 7 days; format: ADME, organism-based; conditions: in vivo, time 7 day
[20] = Cmax in CB17 SCID mouse xenografted with LuCaP-77 CR cell at 200 mg/kg, ip administered for 7 days; format: ADME, organism-based; conditions: in vivo, time 7 day
cells = conditions: Homo sapiens, MINO

T1 sequence (Q09472 whole entry, looked up): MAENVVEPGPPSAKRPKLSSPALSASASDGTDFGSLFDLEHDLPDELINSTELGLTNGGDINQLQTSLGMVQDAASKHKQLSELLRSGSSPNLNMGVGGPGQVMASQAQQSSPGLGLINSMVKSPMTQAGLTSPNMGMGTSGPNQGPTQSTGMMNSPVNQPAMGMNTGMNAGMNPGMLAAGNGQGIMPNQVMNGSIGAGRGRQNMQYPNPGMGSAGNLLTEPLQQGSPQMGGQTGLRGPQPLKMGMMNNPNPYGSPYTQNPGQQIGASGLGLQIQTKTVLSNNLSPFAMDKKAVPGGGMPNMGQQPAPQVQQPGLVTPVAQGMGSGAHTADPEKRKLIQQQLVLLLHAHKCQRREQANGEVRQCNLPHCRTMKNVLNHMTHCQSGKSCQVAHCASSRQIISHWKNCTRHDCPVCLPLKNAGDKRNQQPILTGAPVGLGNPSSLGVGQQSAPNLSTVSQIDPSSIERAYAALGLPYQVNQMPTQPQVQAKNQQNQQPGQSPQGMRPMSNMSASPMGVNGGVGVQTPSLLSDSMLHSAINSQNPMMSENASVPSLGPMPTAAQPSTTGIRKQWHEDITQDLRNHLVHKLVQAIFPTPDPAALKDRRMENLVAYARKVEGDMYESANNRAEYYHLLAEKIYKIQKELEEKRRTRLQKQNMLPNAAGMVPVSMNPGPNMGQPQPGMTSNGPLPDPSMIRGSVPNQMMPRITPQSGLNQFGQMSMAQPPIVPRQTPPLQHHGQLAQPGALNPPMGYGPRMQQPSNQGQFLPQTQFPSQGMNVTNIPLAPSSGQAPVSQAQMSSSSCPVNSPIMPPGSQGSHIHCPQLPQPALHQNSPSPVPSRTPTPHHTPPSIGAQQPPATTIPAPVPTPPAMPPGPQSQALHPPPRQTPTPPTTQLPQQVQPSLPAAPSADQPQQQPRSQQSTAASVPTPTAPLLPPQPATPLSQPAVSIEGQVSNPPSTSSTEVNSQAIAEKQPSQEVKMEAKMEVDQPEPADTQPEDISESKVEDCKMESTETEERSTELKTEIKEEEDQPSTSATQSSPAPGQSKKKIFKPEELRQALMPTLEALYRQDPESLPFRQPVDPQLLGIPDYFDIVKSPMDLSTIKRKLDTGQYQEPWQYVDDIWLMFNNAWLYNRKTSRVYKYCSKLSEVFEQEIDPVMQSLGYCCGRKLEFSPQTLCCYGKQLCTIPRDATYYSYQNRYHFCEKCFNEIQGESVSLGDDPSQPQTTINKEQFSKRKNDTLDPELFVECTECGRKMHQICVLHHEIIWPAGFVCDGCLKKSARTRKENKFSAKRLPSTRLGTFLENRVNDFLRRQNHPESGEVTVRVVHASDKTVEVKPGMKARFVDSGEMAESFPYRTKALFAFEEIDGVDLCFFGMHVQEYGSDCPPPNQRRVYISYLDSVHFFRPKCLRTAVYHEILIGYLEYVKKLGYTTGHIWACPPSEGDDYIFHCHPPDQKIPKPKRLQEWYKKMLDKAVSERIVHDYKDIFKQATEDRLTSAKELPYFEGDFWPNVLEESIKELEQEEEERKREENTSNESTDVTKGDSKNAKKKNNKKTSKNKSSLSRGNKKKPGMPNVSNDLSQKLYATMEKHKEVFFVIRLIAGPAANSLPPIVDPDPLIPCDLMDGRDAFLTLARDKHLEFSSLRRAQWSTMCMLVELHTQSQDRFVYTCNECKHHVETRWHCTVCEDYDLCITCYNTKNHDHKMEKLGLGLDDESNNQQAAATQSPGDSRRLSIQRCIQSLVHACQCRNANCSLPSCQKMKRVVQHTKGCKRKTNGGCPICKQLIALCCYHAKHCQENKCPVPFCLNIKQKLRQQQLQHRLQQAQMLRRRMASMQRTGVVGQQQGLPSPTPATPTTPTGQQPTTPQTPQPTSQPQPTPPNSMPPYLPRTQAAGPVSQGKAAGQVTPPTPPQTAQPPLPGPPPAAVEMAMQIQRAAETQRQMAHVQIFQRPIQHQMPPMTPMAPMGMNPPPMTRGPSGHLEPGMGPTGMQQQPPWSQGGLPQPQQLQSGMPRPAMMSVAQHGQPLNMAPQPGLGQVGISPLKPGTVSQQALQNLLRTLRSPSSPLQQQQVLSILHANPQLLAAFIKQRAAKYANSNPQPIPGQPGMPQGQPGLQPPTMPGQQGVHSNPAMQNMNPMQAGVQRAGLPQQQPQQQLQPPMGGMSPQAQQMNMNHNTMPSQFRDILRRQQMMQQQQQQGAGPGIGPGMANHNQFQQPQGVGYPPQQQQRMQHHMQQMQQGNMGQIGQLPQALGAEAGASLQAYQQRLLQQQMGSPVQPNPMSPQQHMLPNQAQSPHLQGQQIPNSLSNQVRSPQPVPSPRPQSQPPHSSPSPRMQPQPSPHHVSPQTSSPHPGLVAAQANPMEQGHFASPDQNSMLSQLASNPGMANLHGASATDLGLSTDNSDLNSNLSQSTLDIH
T1 sequence (Q92793 whole entry, looked up): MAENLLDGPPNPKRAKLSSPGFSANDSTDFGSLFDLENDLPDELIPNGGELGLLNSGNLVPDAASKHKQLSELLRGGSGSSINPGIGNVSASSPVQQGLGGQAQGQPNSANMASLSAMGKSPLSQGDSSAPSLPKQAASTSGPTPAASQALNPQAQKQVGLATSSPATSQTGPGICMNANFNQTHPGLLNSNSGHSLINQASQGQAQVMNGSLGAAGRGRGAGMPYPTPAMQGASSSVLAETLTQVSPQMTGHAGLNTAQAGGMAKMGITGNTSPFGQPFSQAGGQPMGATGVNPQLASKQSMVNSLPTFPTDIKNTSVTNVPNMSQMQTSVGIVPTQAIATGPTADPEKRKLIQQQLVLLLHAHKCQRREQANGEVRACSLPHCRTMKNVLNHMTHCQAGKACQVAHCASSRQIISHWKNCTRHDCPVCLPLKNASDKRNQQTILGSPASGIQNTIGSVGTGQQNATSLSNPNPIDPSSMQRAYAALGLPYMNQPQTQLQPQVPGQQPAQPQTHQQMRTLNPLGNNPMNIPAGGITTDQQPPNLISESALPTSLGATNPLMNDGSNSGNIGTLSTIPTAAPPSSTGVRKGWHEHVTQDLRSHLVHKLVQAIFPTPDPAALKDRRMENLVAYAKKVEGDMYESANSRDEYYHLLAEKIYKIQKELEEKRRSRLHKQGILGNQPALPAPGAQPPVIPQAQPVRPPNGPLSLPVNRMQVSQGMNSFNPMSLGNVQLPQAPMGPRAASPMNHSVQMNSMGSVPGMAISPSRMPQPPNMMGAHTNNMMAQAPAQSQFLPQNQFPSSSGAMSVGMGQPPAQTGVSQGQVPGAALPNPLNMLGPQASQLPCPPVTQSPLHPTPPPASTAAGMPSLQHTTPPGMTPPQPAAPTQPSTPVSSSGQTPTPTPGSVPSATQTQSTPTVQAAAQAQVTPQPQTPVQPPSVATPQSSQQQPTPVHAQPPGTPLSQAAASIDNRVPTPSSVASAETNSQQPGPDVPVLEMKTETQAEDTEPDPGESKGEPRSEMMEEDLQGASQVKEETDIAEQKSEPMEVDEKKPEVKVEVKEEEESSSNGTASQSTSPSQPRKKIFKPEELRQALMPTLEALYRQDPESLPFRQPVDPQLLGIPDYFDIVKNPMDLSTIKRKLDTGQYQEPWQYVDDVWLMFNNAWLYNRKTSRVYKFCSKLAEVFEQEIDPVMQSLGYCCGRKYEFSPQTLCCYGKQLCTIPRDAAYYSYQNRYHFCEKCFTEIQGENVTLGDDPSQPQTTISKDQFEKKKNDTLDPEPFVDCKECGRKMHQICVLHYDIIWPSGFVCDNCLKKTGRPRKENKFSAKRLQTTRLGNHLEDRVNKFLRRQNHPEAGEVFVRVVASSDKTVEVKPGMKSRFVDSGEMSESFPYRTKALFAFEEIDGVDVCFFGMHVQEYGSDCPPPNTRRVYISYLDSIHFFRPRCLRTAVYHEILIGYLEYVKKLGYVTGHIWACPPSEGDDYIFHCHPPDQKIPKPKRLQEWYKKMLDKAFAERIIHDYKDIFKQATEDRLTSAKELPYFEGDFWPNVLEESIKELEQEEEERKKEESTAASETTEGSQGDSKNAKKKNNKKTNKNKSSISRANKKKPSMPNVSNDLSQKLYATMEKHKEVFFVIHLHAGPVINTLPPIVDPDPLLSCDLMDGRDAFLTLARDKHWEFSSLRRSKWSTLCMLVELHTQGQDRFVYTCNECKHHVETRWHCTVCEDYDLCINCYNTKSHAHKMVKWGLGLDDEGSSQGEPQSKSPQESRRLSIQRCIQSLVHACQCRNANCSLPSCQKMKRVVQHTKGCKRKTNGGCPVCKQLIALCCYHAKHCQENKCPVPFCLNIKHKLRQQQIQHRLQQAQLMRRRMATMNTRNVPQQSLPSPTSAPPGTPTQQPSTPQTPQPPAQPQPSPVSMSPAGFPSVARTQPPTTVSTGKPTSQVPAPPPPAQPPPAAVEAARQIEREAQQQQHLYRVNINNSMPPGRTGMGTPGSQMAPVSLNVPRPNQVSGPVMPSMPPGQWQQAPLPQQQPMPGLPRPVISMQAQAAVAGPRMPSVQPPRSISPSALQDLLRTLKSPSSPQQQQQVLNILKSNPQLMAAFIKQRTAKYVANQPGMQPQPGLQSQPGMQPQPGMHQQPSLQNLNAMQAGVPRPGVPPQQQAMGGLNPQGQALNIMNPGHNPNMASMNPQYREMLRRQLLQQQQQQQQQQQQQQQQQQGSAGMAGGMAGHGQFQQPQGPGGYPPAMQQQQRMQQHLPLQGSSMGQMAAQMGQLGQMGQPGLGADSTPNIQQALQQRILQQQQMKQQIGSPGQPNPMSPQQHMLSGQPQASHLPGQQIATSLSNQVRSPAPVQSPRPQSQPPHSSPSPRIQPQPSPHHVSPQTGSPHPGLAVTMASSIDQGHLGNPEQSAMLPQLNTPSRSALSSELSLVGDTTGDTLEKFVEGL
Serine/threonine-protein kinase 16, sequence (O75716 whole entry): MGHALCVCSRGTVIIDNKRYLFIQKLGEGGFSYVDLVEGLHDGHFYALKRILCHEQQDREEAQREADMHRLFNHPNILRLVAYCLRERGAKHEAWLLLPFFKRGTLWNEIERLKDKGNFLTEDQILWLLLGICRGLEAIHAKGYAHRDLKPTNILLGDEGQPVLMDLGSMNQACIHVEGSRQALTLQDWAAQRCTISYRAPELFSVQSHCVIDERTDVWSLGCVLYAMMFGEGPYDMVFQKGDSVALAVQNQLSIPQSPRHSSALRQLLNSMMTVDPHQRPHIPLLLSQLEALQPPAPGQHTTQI

SMILES: CNC(=O)Nc1ccc2c(c1)CC[C@@]21OC(=O)N(CC(=O)N(Cc2ccc(F)cc2)[C@@H](C)C(F)(F)F)C1=O [A-485]
- inhibition (CREB-binding protein): inactive
- inhibition at 10 µM (MAO-A): 28%
- pIC50 [1]: < 5.00
- pIC50 [2]: < 5.00
- pIC50 [3]: < 5.00
- pIC50 [4]: < 5.00
- pIC50 [5]: < 5.00
- pIC50 [6]: < 5.00
- pIC50 [7]: < 5.00
- IC50 [8]: > 10 µM
- pIC50 [9]: < 5.00
- pIC50 [10]: < 5.00
- pIC50 [11]: < 5.00
- pIC50 [12]: < 5.00
- pIC50 [13]: < 5.00
- pIC50 [14]: < 5.00
- pIC50 [15]: < 5.00
- INH [16]: 3.79 µM
- INH [17]: > 10 µM
- INH [18]: > 10 µM
- pEC50 (NCI-H23): 5.75
- pEC50 (NCI-H1693): 5.63
- pEC50 (NCI-H522): 5.45
- pEC50 (NCI-H661): 5.12
- pEC50 (Calu-6): 5.07
- pEC50 (NCI-H596): < 5.00
- pEC50 (VCaP): 7.40
- pEC50 (CHL-1): 6.43
- pEC50 (SK-MEL-1): 6.24
- pEC50 (COLO-679): 5.65
- pEC50 (Malme-3M): 5.57
- pEC50 (HT-144): 5.51
- pEC50 (SK-MEL-2): < 5.00
- pEC50 (HCC1395): < 5.00
- pEC50 (CA46): 6.32
- pEC50 (OCI-Ly7): 5.74
- pEC50 (K562): 5.90
- Tmax [19]: 3 h
- Cmax [20]: 242 µg/mL
- pEC50 (cells): 6.28
